Measurements of several laboratories.
Protocols differ between the studies behind these lines.
Organism: Acinetobacter baumannii
Effect on: microbial growth

With `N=C(N)c1ccc(OCc2ccc(Br)cc2COc2ccc(C(=N)N)cc2)cc1` the MIC was > 200 µg/mL (broth dilution; ATCC17978).
The MIC of `C[C@@H](O)[C@H]1C(=O)N2C(C(=O)O)=C(S[C@@H]3CN[C@H](C(=O)N(C)C)C3)[C@H](C)[C@H]12` is reported as 128 µg/mL (clinical isolate).
`CC(C)(O/N=C(\C(=O)N[C@@H]1C(=O)N2C(C(=O)[O-])=C(C[n+]3ccccc3)CS[C@H]12)c1csc(N)n1)C(=O)O` gave an MIC of 4 µg/mL (broth dilution; ATCC19606).
`C[C@@H](O)[C@H]1C(=O)N2C(C(=O)O)=C(SCCN=CN)C[C@H]12` gave an MIC of 1 µM (broth dilution; KCCM40203; 16 h).
For `N=C(N)c1ccc(OCc2cc(Br)cc(COc3ccc(C(=N)N)cc3)c2)cc1`, the MIC was > 200 µg/mL (broth dilution; ATCC17978).
`CN[C@@H]1[C@@H](O)[C@@H](O[C@@H]2[C@@H](O)[C@H](O[C@H]3OC(CNCCO)=CC[C@H]3N)[C@@H](N)C[C@H]2NC(=O)[C@@H](O)CCN)OC[C@]1(C)O` has an MIC of 2 µg/mL.
`CN(C)c1ccc(O)c2c1C[C@H]1C[C@H]3[C@H](N(C)C)C(O)=C(C(N)=O)C(=O)[C@@]3(O)C(O)=C1C2=O` gave an MIC of 0.063 µg/mL (broth dilution; ATCC19606).
The MIC of `O=C(O)c1ccc(-n2cc(/C=N/Nc3ccccc3F)c(-c3ccc4ccccc4c3)n2)cc1` is reported as 25 µg/mL (ATCCBAA1605).
The MIC of `O=C(Nc1ccc(F)c(Cl)c1)c1cc(Cl)ccc1O` is reported as > 64 µg/mL (broth dilution; BAA1605).
With `CN(C)c1ccc(-c2ccc3cc4c(c(O)c3c2)C(=O)C2=C(O)[C@]3(O)C(=O)C(C(N)=O)=C(O)[C@@H](N(C)C)[C@@H]3C[C@@H]2C4)cc1` the MIC was 32 µg/mL (broth dilution; ATCC19606).
`COc1ncc(O)c2c1C[C@H]1C[C@H]3[C@H](N(C)C)C(O)=C(C(N)=O)C(=O)[C@@]3(O)C(O)=C1C2=O.Cl.Cl` has an MIC of 0.5 µg/mL (broth dilution; ATCC19606).
`N=C(N)c1ccc(OCc2ccc(-c3ccccc3)cc2COc2ccc(C(=N)N)cc2)cc1` gave an MIC of > 200 µg/mL (broth dilution; ATCC17978).
For `CN(C)[C@@H]1C(O)=C(C(N)=O)C(=O)[C@@]2(O)C(O)=C3C(=O)c4c(O)c(-c5ccccc5)nc(Cl)c4C[C@H]3C[C@@H]12.Cl`, the MIC was 16 µg/mL (broth dilution; ATCC19606).
With `C/C(=C\c1ccc(O)cc1)C(=O)Nc1ccc(C(=O)N[C@@H](CC(N)=O)C(=O)Nc2ccc(C(=O)Nc3ccc(C(=O)Nc4ccc(C(=O)O)cc4)c(O)c3OC(C)C)cc2)cc1` the MIC was 0.25 µg/mL (DSM30008).
`O=C(O)c1ccc(-n2cc(/C=N/Nc3cccc(Br)c3)c(-c3cccc(F)c3)n2)cc1` gave an MIC of 12.5 µg/mL (ATCCBAA1605).
For `CCCCCCC/C=C/C(=O)N1C(=O)/C(=C(\O)c2ccccc2)C(=O)C1CC(C)C` (stereo not shown), the MIC was > 200 µg/mL (ATCC19606).
`O=C(CCc1cc(O)c(O)c(O)c1)NCCCCCCCC[P+](c1ccccc1)(c1ccccc1)c1ccccc1.[Br-]` has an MIC of > 32 µg/mL (broth dilution; ATCC19606; 18 h).
`NC[C@H]1O[C@H](O[C@H]2[C@H](O)[C@@H](O[C@H]3O[C@H](CO)[C@@H](O)[C@H](N)[C@H]3O)[C@H](N)C[C@@H]2N)[C@H](N)C[C@@H]1O` gave an MIC of 1 µg/mL.
With `CN(C)[C@@H]1C(O)=C(C(N)=O)C(=O)[C@@]2(O)C(O)=C3C(=O)c4c(O)cncc4C[C@H]3C[C@@H]12.Cl.Cl` the MIC was 2 µg/mL (broth dilution; ATCC19606).
For `COc1cccc2c(O)c3c(cc12)C[C@H]1C[C@H]2[C@H](N(C)C)C(O)=C(C(N)=O)C(=O)[C@@]2(O)C(O)=C1C3=O`, the MIC was > 32 µg/mL (broth dilution; ATCC19606).
`O=[N+]([O-])c1ccc(O)c2ncccc12` has an MIC of 8 µg/mL (broth dilution; ATCC19606).
`CCn1cc(C(=O)O)c(=O)c2cc(F)c(N3CCNCC3)cc21` has an MIC of 16 µM (broth dilution; BAA747).
With `CC(C)Oc1c(NC(=O)c2ccc(NC(=O)[C@H](CC(N)=O)NC(=O)c3ccc(NC(=O)c4ccc(C#N)s4)cc3)cc2)ccc(C(=O)Nc2ccc(C(=O)O)cc2)c1O` the MIC was 0.125 µg/mL (DSM30008).
For `CCCCCCC/C=C/C(=O)N1CC(=O)/C(=C(\C)O)C1=O`, the MIC was 100 µg/mL (ATCC19606).
The MIC of `CN(C)[C@@H]1C(O)=C(C(N)=O)C(=O)[C@@]2(O)C(O)=C3C(=O)c4c(cc5ccc(-c6cccnc6)cc5c4O)C[C@H]3C[C@@H]12` is reported as 32 µg/mL (broth dilution; ATCC19606).
`CN(C)[C@@H]1C(O)=C(C(N)=O)C(=O)[C@@]2(O)C(O)=C3C(=O)c4c(O)c(N)nc(F)c4C[C@H]3C[C@@H]12.Cl.Cl` gave an MIC of 0.5 µg/mL (broth dilution; ATCC19606).
`CCCCC(=O)N1C(=O)/C(=C(/C)O)C(=O)C1CC(C)C` (stereo not shown) gave an MIC of > 200 µg/mL (ATCC19606).
With `O=C(Cc1cc(O)c(O)c(O)c1)NCCCCCCCC[P+](c1ccccc1)(c1ccccc1)c1ccccc1.[Br-]` the MIC was > 32 µg/mL (broth dilution; ATCC19606; 18 h).
For `CC(NCCCCOc1ccc(Cl)c(Cl)c1)c1cc2cc(Br)ccc2[nH]1` (stereo not shown), the MIC was 32 µg/mL (broth dilution; ATCC19606).
`NC[C@H]1O[C@H](O[C@H]2[C@H](O)[C@@H](O[C@H]3O[C@H](CO)[C@@H](O)[C@H](N)[C@H]3O)[C@H](N)C[C@@H]2N)[C@H](N)C[C@@H]1O` has an MIC of > 200 µM (broth dilution; clinical isolate).
For `CCCCCCC/C=C/C(=O)N1C(=O)/C(=C(\O)c2ccc(F)cc2)C(=O)C1CC(C)C` (stereo not shown), the MIC was > 200 µg/mL (ATCC19606).
For `O=[N+]([O-])c1ccc(/C=N/Nc2nc(Nc3ccccc3)nc(N3CCOCC3)n2)o1`, the MIC was > 120 µM.
`CCCCCCC/C=C/C(=O)N1C(=O)/C(=C(\O)CCCC)C(=O)C1CC(C)C` (stereo not shown) gave an MIC of 200 µg/mL (ATCC19606).
`NC1CCCCc2c1[nH]c1ccc(Cl)c(Cl)c21` (stereo not shown) has an MIC of 16 µg/mL (broth dilution; ATCC19606).
With `CC(C)CNc1nc(Cl)c2c(c1O)C(=O)C1=C(O)[C@]3(O)C(=O)C(C(N)=O)=C(O)[C@@H](N(C)C)[C@@H]3C[C@@H]1C2.Cl.Cl.Cl` the MIC was 2 µg/mL (broth dilution; ATCC19606).
`CN(C)[C@@H]1C(O)=C(C(N)=O)C(=O)[C@@]2(O)C(O)=C3C(=O)c4c(cc5ccc(-c6ccccc6)cc5c4O)C[C@H]3C[C@@H]12` has an MIC of 32 µg/mL (broth dilution; ATCC19606).
`O=C(CCCCCCCCCC[P+](c1ccccc1)(c1ccccc1)c1ccccc1)Nc1ccc(O)c(O)c1.[Br-]` has an MIC of > 32 µg/mL (broth dilution; ATCC19606; 18 h).
`N#Cc1ccc(N/N=C/c2cn(-c3ccc(C(=O)O)cc3)nc2-c2ccc(F)cc2)cc1` has an MIC of > 25 µg/mL (ATCCBAA1605).
With `NCCCNC1CCCCc2c1[nH]c1ccc(Br)cc21` (stereo not shown) the MIC was 32 µg/mL (broth dilution; ATCC19606).
`O=C(N[C@H](CO)[C@H](O)c1ccc([N+](=O)[O-])cc1)C(Cl)Cl` gave an MIC of 250 µg/mL (ATCC19606).
